In data set [1] the test system is Rattus norvegicus. Description: Anticonvulsant activity in Sprague-Dawley rat assessed as protection against 150 mA current-induced seizure at 30 mg/kg, po measured after 15 mins by maximal electroshock seizure test. Type of data set: functional, organism-based. Put shortly: (§1)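 Rats received 30 mg/kg orally and were given maximal electroshock at 0.25, 0.5, 1, 2, 4 and 6 h. Read-out is the number of rats protected out of four.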

A short description of data set [2]: Neurotoxicity in Sprague-Dawley rat at 30 mg/kg, po measured after 4 hr by rotarod test. Particulars: in vivo. Type of data set: toxicity, organism-based. The gist of the method:
(§2)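 Rats given one oral dose of 30 mg/kg and tested on the rotarod at 0.25, 0.5, 1, 2, 4 and 6 h.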
(The rotarod test checks motor coordination on a turning rod.)

Data set [3] can be described thus: Neurotoxicity in Sprague-Dawley rat at 30 mg/kg, po measured after 2 hr by rotarod test. Type of data set: toxicity, organism-based. Particulars: in vivo. The gist of the method:
as §2

The nature of data set [4]: Neurotoxicity in Sprague-Dawley rat at 30 mg/kg, po measured after 1 hr by rotarod test. Format: toxicity, organism-based. Particulars: in vivo. Put shortly:
as §2

A short description of data set [5]: Neurotoxicity in Sprague-Dawley rat at 30 mg/kg, po measured after 30 mins by rotarod test. Format: toxicity, organism-based. Particulars: in vivo, 0.5 h. Put shortly:
as §2

Data set [6] can be described thus: Neurotoxicity in Sprague-Dawley rat at 30 mg/kg, po measured after 15 mins by rotarod test. Particulars: in vivo, 0.25 h. Format: toxicity, organism-based. Put shortly: as §2
The test system of data set [7] is Mus musculus. Description: Anticonvulsant activity in CD1 mouse assessed as protection against subcutaneous pentylenetetrazole-induced seizures at 300 mg/kg, ip and measured after 0.5 hrs. Format: functional, organism-based. Put shortly: (§3)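 Mice were screened after intraperitoneal doses of 30, 100 and 300 mg/kg in the maximal electroshock and subcutaneous pentylenetetrazole tests, examined at 0.5 and 4 h. The value recorded is the minimum dose showing activity. No activity up to 300 mg/kg is scored as absent.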

Data set [8] concerns Mus musculus. Description: Anticonvulsant activity in ip dosed CD1 mouse assessed as protection against 50 mA current-induced seizure and measured after 4 hrs by maximal electroshock seizure test. Type of data set: functional. Particulars: read-out: MED. Put shortly:
as §3
A general note: Protection in the maximal electroshock model is a classic sign of anticonvulsant action.

For data set [9], the system named is Mus musculus. Description: Anticonvulsant activity in CD1 mouse assessed as protection against 50 mA current-induced seizure at 300 mg/kg, ip and measured after 0.5 hrs by maximal electroshock seizure test. Format: functional, organism-based. The gist of the method: as §3
Data set [10] concerns Mus musculus. Description: Anticonvulsant activity in CD1 mouse assessed as protection against subcutaneous pentylenetetrazole-induced seizures at 300 mg/kg, ip and measured after 4 hrs. Type of data set: functional, organism-based. The gist of the method:
as §3

Data set [11] is described as follows: Neurotoxicity in CD1 mouse at 300 mg/kg, ip and measured after 0.5 hrs by rotarod test. Particulars: in vivo. Type of data set: toxicity, organism-based. Put shortly: (§4)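 Mice dosed intraperitoneally at 30, 100 and 300 mg/kg, then tested on the rotarod at 0.5 h and 4 h. The value recorded is the minimum dose at which neurotoxicity appeared. A dash means no neurotoxicity at the top dose of 300 mg/kg.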

Data set [12] in a line: Neurotoxicity in CD1 mouse at 300 mg/kg, ip and measured after 4 hrs hrs by rotarod test. Type of data set: toxicity, organism-based. Particulars: in vivo. Put shortly: as §4
Data set [13] can be described thus: Neurotoxicity in CD1 mouse at 100 mg/kg, ip measured after 1 hr by rotarod test. Particulars: in vivo.
Data set [14] in a line: Neurotoxicity in CD1 mouse at 100 mg/kg, ip measured after 2 hrs by rotarod test. Particulars: in vivo.
Data set [15] in a line: Neurotoxicity in CD1 mouse at 100 mg/kg, ip measured after 4 hrs by rotarod test. Particulars: in vivo.
The nature of data set [16]: Neurotoxicity in CD1 mouse at 100 mg/kg, ip measured after 15 mins by rotarod test. Particulars: in vivo, 0.25 h.
Data set [17] is described as follows: Neurotoxicity in CD1 mouse at 100 mg/kg, ip measured after 30 mins by rotarod test. Particulars: in vivo, 0.5 h.
Data set [18] concerns Mus musculus. Description: Anticonvulsant activity in CD1 mouse assessed as protection against 32 mA current-induced seizure at 100 mg/kg, ip measured after 15 mins by 6 Hz psychomotor seizure test.
Data set [19] relates to Rattus norvegicus. Description: Anticonvulsant activity in Sprague-Dawley rat assessed as protection against 150 mA current-induced seizure at 30 mg/kg, po measured after 2 hrs by maximal electroshock seizure test. Format: functional, organism-based. Put shortly: as §1
Data set [20] deals with Rattus norvegicus. Description: Anticonvulsant activity in Sprague-Dawley rat assessed as protection against 150 mA current-induced seizure at 30 mg/kg, po measured after 1 hr by maximal electroshock seizure test. Type of data set: functional, organism-based. The gist of the method:
as §1

Data set [21] deals with Rattus norvegicus. Description: Anticonvulsant activity in Sprague-Dawley rat assessed as protection against 150 mA current-induced seizure at 30 mg/kg, po measured after 30 mins by maximal electroshock seizure test. Format: functional, organism-based. Put shortly:
as §1

The test system of data set [22] is Mus musculus. Description: Anticonvulsant activity in ip dosed CD1 mouse assessed as protection against 50 mA current-induced seizure and measured after 0.5 hrs by maximal electroshock seizure test. Format: functional. Particulars: read-out: MED. The gist of the method:
as §3

Data set [23] has as its system Mus musculus. Description: Anticonvulsant activity in CD1 mouse assessed as protection against 32 mA current-induced seizure at 100 mg/kg, ip measured after 2 hrs by 6 Hz psychomotor seizure test.
Data set [24] can be described thus: Neurotoxicity in ip dosed CD1 mouse and measured after 0.5 hrs by rotarod test. Format: toxicity, organism-based. Particulars: in vivo. Put shortly: as §4
In data set [25] the test system is Mus musculus. Description: Anticonvulsant activity in CD1 mouse assessed as protection against 50 mA current-induced seizure at 300 mg/kg, ip and measured after 4 hrs by maximal electroshock seizure test. Format: functional, organism-based. Put shortly: as §3
Data set [26] in a line: Neurotoxicity in ip dosed CD1 mouse and measured after 4 hrs by rotarod test. Type of data set: toxicity, organism-based. Particulars: in vivo. The gist of the method:
as §4

Active and inactive are the calls of the source. Unless noted, no cut-off for these calls is given here.

`CC(C)C1(C(C)C)NC(=O)N(CN2CCN(c3cccc(C(F)(F)F)c3)CC2)C1=O`: the result in the data set on Rattus norvegicus [1], in the data set with Mus musculus [9], with Mus musculus [10] and with Mus musculus [18] was inactive. Moreover, the Activity entry in [2], in data set [3], in data set [4], in [5], in data set [6] and in data set [11] was “Non-Toxic” throughout. For the same compound, the Activity result in [12], in [13], in data set [14], in data set [15], in data set [16] and in [17] was “Non-Toxic” throughout. Besides, the MED result with Mus musculus [7] is “inactive”. Also, in the data set on Mus musculus [8], the minimal effective dose stood at 100 mg/kg.

In the case of `O=C1NC(c2ccccc2)(c2ccccc2)C(=O)N1CN1CCN(c2ccc(F)cc2)CC1`, the result with Rattus norvegicus [1], in the data set with Rattus norvegicus [19], in the data set on Rattus norvegicus [20], in the data set with Mus musculus [9] and in the data set on Mus musculus [10] was inactive. Also, the Activity entry in [2], in [3], in [4], in data set [5], in data set [6] and in [11] was “Non-Toxic” in each case. Also, the Activity result in [12] is reported as “Non-Toxic”. The MED entry in the data set on Mus musculus [7] was “inactive”. Moreover, the minimal effective dose with Mus musculus [8] turned out to be 100 mg/kg.

As for `CC(C)C1(C(C)C)NC(=O)N(CN2CCN(c3cccc(Cl)c3)CC2)C1=O`, the outcome in the data set with Rattus norvegicus [1], with Rattus norvegicus [20], in the data set on Rattus norvegicus [21] and in the data set with Mus musculus [10] was inactive. Moreover, the Activity entry in data set [2], in [3], in [4], in data set [5], in [6] and in data set [11] was “Non-Toxic” each time. Also, the Activity result in data set [12] is recorded as “Non-Toxic”. Further, in the data set with Mus musculus [7], the MED entry is “inactive”. For the same compound, the minimal effective dose with Mus musculus [8] and in the data set with Mus musculus [22] was 100 mg/kg in each case.

For `O=C1NC(c2ccccc2)(c2ccccc2)C(=O)N1CN1CCN(c2ccccc2F)CC1`, the outcome in the data set on Rattus norvegicus [1], in the data set with Mus musculus [9] and in the data set on Mus musculus [10] was inactive. For the same compound, the Activity entry in [2], in data set [3], in data set [4], in data set [5], in data set [6] and in data set [11] was “Non-Toxic” throughout. In addition, the Activity result in [12], in [13], in data set [14], in data set [15], in data set [16] and in data set [17] was “Non-Toxic” each time. Also, the MED result in the data set on Mus musculus [7] is “inactive”. In the data set on Mus musculus [8], the minimal effective dose came to 30 mg/kg. Further, the result with Mus musculus [23] was Active.

Consider `O=C1NC(c2ccccc2)(c2ccccc2)C(=O)N1CN1CCN(c2cccc(Cl)c2)CC1`, for which the Activity entry in [2], in data set [3], in [4], in [5], in data set [6] and in [11] was “Non-Toxic” each time. In addition, in data set [12], the Activity entry was “Non-Toxic”. In addition, the result with Rattus norvegicus [21], in the data set with Mus musculus [9] and in the data set on Mus musculus [10] was inactive. In addition, the MED entry in the data set with Mus musculus [7] is “inactive”. Also, the minimal effective dose with Mus musculus [8] stood at 100 mg/kg.

Regarding `O=C1NC(c2ccccc2)(c2ccccc2)C(=O)N1CN1CCN(Cc2ccccc2)CC1`, the Activity entry in data set [2], in [3], in data set [4], in data set [5], in data set [6] and in data set [11] was “Non-Toxic” in each case. For the same compound, the Activity entry in [12] was “Non-Toxic”. Further, the outcome with Rattus norvegicus [19], with Rattus norvegicus [20] and with Mus musculus [10] was inactive. Also, in the data set with Mus musculus [7], the MED result was “inactive”. The minimal effective dose in the data set with Mus musculus [8] was 100 mg/kg; in the data set on Mus musculus [22], 300 mg/kg.

In turn, `CC(C)C1(C(C)C)NC(=O)N(CN2CCN(Cc3ccccc3)CC2)C1=O` had a minimal neurotoxic dose in [24] of 300 mg/kg. Moreover, in the data set on Mus musculus [7], the MED result was “inactive”. For the same compound, the result in the data set with Mus musculus [9], in the data set with Mus musculus [25] and in the data set on Mus musculus [10] was inactive. Also, the Activity entry in [12] is “Non-Toxic”.

Turning to `O=C1NC(c2ccccc2)(c2ccccc2)C(=O)N1CN1CCN(c2ccccc2)CC1`, the Activity result in [2], in data set [3], in data set [4], in data set [5], in data set [6] and in [11] was “Non-Toxic” throughout. In addition, the Activity entry in [12] is “Non-Toxic”. In addition, the MED entry in the data set on Mus musculus [7] was “inactive”. Further, the figures for the minimal effective dose in the data set on Mus musculus [8] and in the data set with Mus musculus [22] were 100 mg/kg and 300 mg/kg, respectively. Besides, in the data set with Mus musculus [10], the outcome was inactive.

In data set [24], `CC(C)C1(C(C)C)NC(=O)N(CN2CCN(C)CC2)C1=O` displayed a minimal neurotoxic dose of 300 mg/kg. In addition, the MED result with Mus musculus [7] is “inactive”. In addition, the minimal effective dose in the data set with Mus musculus [22] was found to be 300 mg/kg. Besides, the result with Mus musculus [25] and with Mus musculus [10] was inactive. Moreover, the Activity entry in data set [12] is recorded as “Non-Toxic”.

In data set [26], `CC(C)C1(C(C)C)NC(=O)N(CN2CCN(c3ccc(F)cc3)CC2)C1=O` registered an MTC of 300 mg/kg. In addition, the minimal neurotoxic dose in data set [24] was found to be 300 mg/kg. Also, the MED result with Mus musculus [7] was “inactive”. For the same compound, in the data set on Mus musculus [8], the minimal effective dose stood at 100 mg/kg. Also, the result with Mus musculus [9] and in the data set with Mus musculus [10] was inactive.

The values are drawn from ChEMBL document CHEMBL4346727, “Synthesis and pharmacological evaluation of novel N-Mannich bases derived from 5,5-diphenyl and 5,5-di(propan-2-yl)imidazolidine-2,4-dione core” (Bioorg Med Chem Lett, 2019).
